The source made the active and inactive calls. The calls are words filed in the database; no cut-off is given here.
Experiments:
[1] = Antiproliferative activity against wild type BRAF expressing human WM1361 cells after 48 hrs by MTT assay; assay type: functional; conditions: WM1361, 48 h
Summary of the method: (§1)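 MTT assay. Cells seeded at 10^4 per well in 96-well plates and left 24 h. Compounds then added at 0.01, 0.1, 1, 10 and 100 µM for 48 h. IC50 values calculated from the viability data.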

HT-29 = test: Antiproliferative activity against human HT-29 cells harboring BRAF V600E mutant after 48 hrs by MTT assay; assay type: functional, cell-based; conditions: HT-29, 48 h; summary of the method: as §1
A-375 [2] = test: Antiproliferative activity against human A375 cells harboring BRAF V600E mutant after 48 hrs by MTT assay; assay type: functional, cell-based; conditions: A-375, 48 h; summary of the method: as §1
HCT-116 = test: Antiproliferative activity against wild type BRAF expressing human HCT116 cells after 48 hrs by MTT assay; assay type: functional, cell-based; conditions: HCT-116, 48 h; summary of the method: as §1
[3] = biological target: Serine/threonine-protein kinase B-raf (Mus musculus, UniProt P28028, V600E); test: Inhibition of mouse full length GST-tagged BRAF V600E mutant using recombinant human full length N-terminal His-tagged MEK1 as substrate preincubated for 1 hr followed by substrate addition measured after 25 mins by Nu-page gel-based phosphor screen analysis
Serine/threonine-protein kinase B-raf (Mus musculus, UniProt P28028, V600E), sequence (P28028 whole entry, looked up, stated change not applied): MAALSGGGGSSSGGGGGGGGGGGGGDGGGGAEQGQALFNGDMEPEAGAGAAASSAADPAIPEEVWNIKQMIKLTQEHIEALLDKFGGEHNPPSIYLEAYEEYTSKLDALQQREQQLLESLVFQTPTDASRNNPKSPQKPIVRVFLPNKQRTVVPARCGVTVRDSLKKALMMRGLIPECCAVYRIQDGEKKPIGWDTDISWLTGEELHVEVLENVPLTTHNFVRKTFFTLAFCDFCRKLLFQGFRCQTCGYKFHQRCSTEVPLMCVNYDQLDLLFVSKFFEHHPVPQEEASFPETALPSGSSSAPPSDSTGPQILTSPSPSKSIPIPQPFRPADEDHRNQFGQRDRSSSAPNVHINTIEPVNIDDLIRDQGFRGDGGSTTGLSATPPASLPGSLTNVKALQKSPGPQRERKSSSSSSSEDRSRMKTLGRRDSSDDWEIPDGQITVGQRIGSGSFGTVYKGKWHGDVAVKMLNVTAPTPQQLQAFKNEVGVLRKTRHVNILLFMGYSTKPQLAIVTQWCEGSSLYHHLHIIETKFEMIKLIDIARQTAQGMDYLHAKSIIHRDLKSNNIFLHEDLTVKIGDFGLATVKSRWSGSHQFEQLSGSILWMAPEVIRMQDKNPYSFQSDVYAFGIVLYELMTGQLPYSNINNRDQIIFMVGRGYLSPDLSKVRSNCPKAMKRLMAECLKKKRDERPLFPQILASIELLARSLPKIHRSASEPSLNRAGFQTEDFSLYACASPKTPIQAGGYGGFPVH

A-375 [4] = test: Induction of apoptosis in human A375 cells assessed as necrotic cells at 1 uM after 24 hrs by Annexin V-FITC/propidium iodide double staining-based flow cytometry (reference value: 0.227%); assay type: functional
A-375 [5] = test: Effect on total ERK protein levels in human A375 cells at 0.05 to 5 uM by Western blot analysis; assay type: ADME, cell-based; conditions: a-375, 5 µM
Summary of the method: (§2)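 Cells in 6-well plates were lysed in RIPA with PMSF on ice for 30 min and cleared at 12,000 g, 4 °C. Protein was measured by BCA, run on SDS-PAGE and moved to PVDF. Blots were blocked in 5% milk/TBST, given primary antibodies (1:500–1:1000) overnight at 4 °C, then HRP secondaries (1:5000–1:10000) for 1 h. Bands were detected by ECL.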

A-375 [6] = test: Induction of apoptosis in human A375 cells assessed as late apoptotic cells at 4 uM after 24 hrs by Annexin V-FITC/propidium iodide double staining-based flow cytometry (reference value: 2.36%); assay type: functional
A-375 [7] = test: Induction of apoptosis in human A375 cells assessed as viable cells at 2 uM after 24 hrs by Annexin V-FITC/propidium iodide double staining-based flow cytometry (reference value: 96.2%); assay type: functional; conditions: A-375, 24 h, read-out: Activity
A-375 [8] = test: Induction of apoptosis in human A375 cells assessed as necrotic cells at 4 uM after 24 hrs by Annexin V-FITC/propidium iodide double staining-based flow cytometry (reference value: 0.227%); assay type: functional
A-375 [9] = test: Effect on total MEK protein levels in human A375 cells at 0.05 to 5 uM by Western blot analysis; assay type: ADME, cell-based; conditions: a-375, 5 µM; summary of the method: as §2
[10] = biological target: T1, Serine/threonine-protein kinase B-raf (Homo sapiens, UniProt P15056); test: Inhibition of wild type BRAF in human WM1361 cells assessed as reduction in MEK phosphorylation at 0.5 uM by Western blot analysis; assay type: cell-based; summary of the method: as §2
T1 sequence (P15056 whole entry): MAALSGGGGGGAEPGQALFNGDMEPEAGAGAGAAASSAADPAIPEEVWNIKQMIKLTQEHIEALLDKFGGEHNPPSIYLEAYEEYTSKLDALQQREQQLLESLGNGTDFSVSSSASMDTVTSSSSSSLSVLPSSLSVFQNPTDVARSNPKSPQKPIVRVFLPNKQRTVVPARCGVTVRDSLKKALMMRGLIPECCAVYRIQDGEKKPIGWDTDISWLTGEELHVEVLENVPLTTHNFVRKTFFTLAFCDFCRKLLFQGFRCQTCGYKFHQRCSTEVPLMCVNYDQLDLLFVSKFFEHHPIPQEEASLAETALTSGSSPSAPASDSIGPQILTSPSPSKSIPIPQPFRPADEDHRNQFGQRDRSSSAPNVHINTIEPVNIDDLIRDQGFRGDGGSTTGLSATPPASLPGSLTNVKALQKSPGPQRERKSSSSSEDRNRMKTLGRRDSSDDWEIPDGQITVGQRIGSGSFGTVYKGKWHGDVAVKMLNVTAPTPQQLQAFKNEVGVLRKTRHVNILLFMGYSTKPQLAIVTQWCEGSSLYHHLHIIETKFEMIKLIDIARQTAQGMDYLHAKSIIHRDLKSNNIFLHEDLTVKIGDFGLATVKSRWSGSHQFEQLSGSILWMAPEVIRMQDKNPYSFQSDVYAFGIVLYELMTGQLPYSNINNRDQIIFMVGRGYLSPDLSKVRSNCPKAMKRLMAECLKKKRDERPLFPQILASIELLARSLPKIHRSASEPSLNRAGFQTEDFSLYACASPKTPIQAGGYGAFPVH

[11] = biological target: T1, Serine/threonine-protein kinase B-raf; test: Inhibition of wild type BRAF in human WM1361 cells assessed as reduction in ERK phosphorylation at 0.5 uM by Western blot analysis; assay type: cell-based; summary of the method: as §2
A-375 [12] = test: Induction of apoptosis in human A375 cells assessed as viable cells at 1 uM after 24 hrs by Annexin V-FITC/propidium iodide double staining-based flow cytometry (reference value: 96.2%); assay type: functional; conditions: A-375, 24 h, read-out: Activity
A-375 [13] = test: Induction of apoptosis in human A375 cells assessed as early apoptotic cells at 2 uM after 24 hrs by Annexin V-FITC/propidium iodide double staining-based flow cytometry (reference value: 1.19%); assay type: functional
A-375 [14] = test: Induction of apoptosis in human A375 cells assessed as necrotic cells at 2 uM after 24 hrs by Annexin V-FITC/propidium iodide double staining-based flow cytometry (reference value: 0.227%); assay type: functional
A-375 [15] = test: Induction of apoptosis in human A375 cells assessed as late apoptotic cells at 2 uM after 24 hrs by Annexin V-FITC/propidium iodide double staining-based flow cytometry (reference value: 2.36%); assay type: functional
[16] = biological target: T1, Serine/threonine-protein kinase B-raf; test: Induction of wild type BRAF activation in human WM1361 cells assessed as increase in ERK phosphorylation up to 0.15 uM by Western blot analysis; assay type: cell-based; summary of the method: as §2
A-375 [17] = test: Induction of apoptosis in human A375 cells assessed as viable cells at 4 uM after 24 hrs by Annexin V-FITC/propidium iodide double staining-based flow cytometry (reference value: 96.2%); assay type: functional; conditions: A-375, 24 h, read-out: Activity
[18] = system: Serine/threonine-protein kinase B-raf (Homo sapiens), P15056 [V600E]; test: Inhibition of BRAF V600E mutant in human A375 cells assessed as reduction in MEK phosphorylation by Western blot analysis; assay type: cell-based; summary of the method: as §2
Serine/threonine-protein kinase B-raf (Homo sapiens), P15056 [V600E], sequence (P15056 whole entry V600E): as the sequence (P15056 whole entry) above, with V600E counted along it

A-375 [19] = test: Induction of apoptosis in human A375 cells assessed as late apoptotic cells at 1 uM after 24 hrs by Annexin V-FITC/propidium iodide double staining-based flow cytometry (reference value: 2.36%); assay type: functional
A-375 [20] = test: Induction of apoptosis in human A375 cells after 24 hrs by Annexin V-FITC/propidium iodide double staining-based flow cytometry; assay type: functional, cell-based
[21] = system: Serine/threonine-protein kinase B-raf (Homo sapiens), P15056 [V600E]; test: Inhibition of BRAF V600E mutant in human A375 cells assessed as reduction in ERK phosphorylation by Western blot analysis; assay type: cell-based; summary of the method: as §2
[22] = biological target: T1, Serine/threonine-protein kinase B-raf; test: Induction of wild type BRAF activation in human WM1361 cells assessed as increase in MEK phosphorylation up to 0.15 uM by Western blot analysis; assay type: cell-based; summary of the method: as §2
A-375 [23] = test: Induction of apoptosis in human A375 cells assessed as early apoptotic cells at 1 uM after 24 hrs by Annexin V-FITC/propidium iodide double staining-based flow cytometry (reference value: 1.19%); assay type: functional
A-375 [24] = test: Induction of apoptosis in human A375 cells assessed as early apoptotic cells at 4 uM after 24 hrs by Annexin V-FITC/propidium iodide double staining-based flow cytometry (reference value: 1.19%); assay type: functional

CNC(=O)c1cc(Oc2ccc(NC(=O)Nc3ccc(Cl)c(C(F)(F)F)c3)cc2)ccn1 [SORAFENIB]
IC50 [1]: 16.4 µM | IC50 (HT-29): 8.44 µM | IC50 (A-375 [2]): 3.36 µM | IC50 (HCT-116): 23.3 µM

O=C(Nc1ccc2[nH]ncc2c1)c1cccc(NC(=O)c2cccc(Cl)n2)c1
IC50 [1]: 27.2 µM | IC50 (HT-29): 12.2 µM | IC50 [3]: 1.05 µM | IC50 (A-375 [2]): 8.83 µM | IC50 (HCT-116): 24.9 µM

CC(C)(C)c1ccc(C(=O)Nc2cccc(C(=O)Nc3ccc4[nH]ncc4c3)c2)cc1
IC50 [1]: 18.4 µM | IC50 (HT-29): 10.9 µM | IC50 [3]: 0.75 µM | IC50 (A-375 [2]): 2.85 µM | IC50 (HCT-116): 26.2 µM

O=C(Nc1cccc(C(=O)Nc2ccc3[nH]ncc3c2)c1)c1cccc(Cl)c1
IC50 [1]: 25.5 µM | IC50 (HT-29): 20.5 µM | IC50 [3]: 4.94 µM | IC50 (A-375 [2]): 9.87 µM | IC50 (HCT-116): 26.2 µM

O=C(Nc1cccc(C(=O)Nc2ccc3[nH]ccc3c2)c1)c1ccc(Cl)cc1
IC50 [1]: 19.6 µM | IC50 (HT-29): 11.1 µM | IC50 [3]: 2.61 µM | IC50 (A-375 [2]): 6.72 µM | IC50 (HCT-116): 22.3 µM

O=C(Nc1ccc2[nH]ccc2c1)c1cccc(NC(=O)c2cccc(Cl)n2)c1
IC50 [1]: 19.2 µM | IC50 (HT-29): 19.6 µM | IC50 [3]: 6.57 µM | IC50 (A-375 [2]): 8.46 µM | IC50 (HCT-116): 35.5 µM

O=C(Nc1cccc(C(=O)Nc2ccc3[nH]ncc3c2)c1)c1ccc(Oc2ccccc2)cc1
IC50 [1]: 29.6 µM | IC50 (HT-29): 18.5 µM | IC50 [3]: 5.27 µM | IC50 (A-375 [2]): 9.45 µM | IC50 (HCT-116): 37.4 µM

O=C(Nc1cccc(C(=O)Nc2ccc3[nH]ncc3c2)c1)c1cccc(F)c1
IC50 [1]: 38.4 µM | IC50 (HT-29): 19.2 µM | IC50 [3]: 8.71 µM | IC50 (A-375 [2]): 12.2 µM | IC50 (HCT-116): 20.5 µM

O=C(Nc1cccc(C(=O)Nc2ccc3[nH]ncc3c2)c1)c1ccc(F)cc1
IC50 [1]: 29.2 µM | IC50 (HT-29): 12.2 µM | IC50 [3]: 1.57 µM | IC50 (A-375 [2]): 7.15 µM | IC50 (HCT-116): 36.2 µM

O=C(Nc1ccc2[nH]ccc2c1)c1cccc(NC(=O)c2ccccn2)c1
IC50 [1]: 17.4 µM | IC50 (HT-29): 10.6 µM | IC50 [3]: 3.52 µM | IC50 (A-375 [2]): 5.78 µM | IC50 (HCT-116): 23.8 µM

O=C(Nc1cccc(C(=O)Nc2ccc3[nH]ncc3c2)c1)c1ccc(Cl)cc1
IC50 [1]: 30.8 µM | IC50 (HT-29): 17.9 µM | IC50 [3]: 3.04 µM | IC50 (A-375 [2]): 7.62 µM | IC50 (HCT-116): 32.5 µM

O=C(Nc1ccc2[nH]ncc2c1)c1cccc(NC(=O)c2ccccn2)c1
IC50 [1]: 28.2 µM | IC50 (HT-29): 17.2 µM | IC50 [3]: 4.11 µM | IC50 (A-375 [2]): 8.29 µM | IC50 (HCT-116): 35.9 µM

O=C(Nc1cccc(C(=O)Nc2ccc3[nH]ncc3c2)c1)c1ccccc1
IC50 [1]: 35.1 µM | IC50 (HT-29): 16.1 µM | IC50 [3]: 5.22 µM | IC50 (A-375 [2]): 9.12 µM | IC50 (HCT-116): 30.9 µM

O=C(Nc1ccc2[nH]ncc2c1)c1cccc(NC(=O)c2cc(Cl)ccn2)c1
IC50 [1]: 16.2 µM | IC50 (HT-29): 8.99 µM | IC50 [3]: 1.14 µM | IC50 (A-375 [2]): 4.56 µM | IC50 (HCT-116): 19.7 µM

O=C(Nc1cccc(C(=O)Nc2ccc3[nH]ccc3c2)c1)c1ccc(Oc2ccccc2)cc1
IC50 [1]: 21.6 µM | IC50 (HT-29): 21.1 µM | IC50 [3]: 5.72 µM | IC50 (A-375 [2]): 10.5 µM | IC50 (HCT-116): 35.2 µM

Cc1cccc(C(=O)Nc2cccc(C(=O)Nc3ccc4[nH]ncc4c3)c2)n1
IC50 [1]: 21.3 µM | IC50 (HT-29): 11.5 µM | IC50 [3]: 0.81 µM | IC50 (A-375 [2]): 7.46 µM | IC50 (HCT-116): 25.1 µM

O=C(Nc1ccc2[nH]ncc2c1)c1cccc(NC(=O)c2ccc(Br)cn2)c1
IC50 [1]: 19.6 µM | IC50 (HT-29): 9.65 µM | IC50 [3]: 0.46 µM | IC50 (A-375 [2]): 7.58 µM | IC50 (HCT-116): 22.2 µM

O=C(Nc1cccc(C(=O)Nc2ccc3[nH]ccc3c2)c1)c1ccccc1
IC50 [1]: 24.6 µM | IC50 (HT-29): 10.6 µM | IC50 [3]: 2.11 µM | IC50 (A-375 [2]): 6.49 µM | IC50 (HCT-116): 21.2 µM

O=C(Nc1cccc(C(=O)Nc2ccc3[nH]ncc3c2)c1)c1ccc(Br)cc1
IC50 [1]: 24.6 µM | IC50 (HT-29): 14.4 µM | IC50 [3]: 2.78 µM | IC50 (A-375 [2]): 5.74 µM | IC50 (HCT-116): 29.2 µM

O=C(Nc1cccc(C(=O)Nc2ccc3[nH]ncc3c2)c1)c1ccc(C(F)(F)F)cc1
IC50 [1]: 12.8 µM | Activity (A-375 [4]): 1.56% | Activity (A-375 [5]): Non-Toxic | IC50 (HT-29): 4.41 µM | IC50 [3]: 0.18 µM | IC50 (A-375 [2]): 1.97 µM | Activity (A-375 [6]): 16.1% | viability at 2 µM (A-375 [7]): 73.7% | Activity (A-375 [8]): 0.652% | Activity (A-375 [9]): Non-Toxic | inhibition [10]: Active | inhibition [11]: Active | viability at 1 µM (A-375 [12]): 80.3% | Activity (A-375 [13]): 10.7% | Activity (A-375 [14]): 1.05% | Activity (A-375 [15]): 14.6% | Activity [16]: Not Active | viability at 4 µM (A-375 [17]): 71% | inhibition [18]: Dose-dependent effect | Activity (A-375 [19]): 10.1% | Activity (A-375 [20]): Dose-dependent effect | inhibition [21]: Dose-dependent effect | Activity [22]: Not Active | Activity (A-375 [23]): 8.05% | Activity (A-375 [24]): 12.2% | IC50 (HCT-116): 18.7 µM
